# High-throughput results deposited in PubChem BioAssay by several laboratories.
# CSN inh = blocks human CSN-mediated cullin deneddylation; 360,000 tested, 0.38% active; Purified CSN, SCF-Nedd8-OG deneddylation, fluorescence polarization; inhibition, % at 12.5 µM; Q92905;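 active = pattern-corrected inhibition above about 35%, with an unprinted fluorescence ratio check between 0.5 and 1.5, limit read from the data, passing the limit was not always enough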
# Target sequence (Q92905 whole entry, looked up, one chain of several): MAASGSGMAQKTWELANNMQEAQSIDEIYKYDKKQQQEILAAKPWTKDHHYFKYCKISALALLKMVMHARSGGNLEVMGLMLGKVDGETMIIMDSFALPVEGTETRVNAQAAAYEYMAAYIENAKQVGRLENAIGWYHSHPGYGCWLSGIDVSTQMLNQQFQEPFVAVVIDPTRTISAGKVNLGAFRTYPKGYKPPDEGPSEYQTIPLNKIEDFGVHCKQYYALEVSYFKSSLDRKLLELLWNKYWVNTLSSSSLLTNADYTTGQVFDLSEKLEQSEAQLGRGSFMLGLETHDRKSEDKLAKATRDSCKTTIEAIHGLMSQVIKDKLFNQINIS
#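 Detection – fluorescence polarization · System – HEK293T-derived human Csn5 enzyme · Controls – substrate-only high control, full reaction low control · Timing – 90 min, room temperature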
# ATG4B inhibitor = inhibitors of human ATG4B cysteine protease; Q9Y4P1; ATG4B cleavage of LC3-PLA2, NBD-HPC fluorescence, 1 h; inhibition, % at 8.33 µM; 340,000 tested, 0.51% active; AID 504462; in the data active = inhibition above about 40%
# MBD2 DNA inh = blocks human MBD2 binding to methylated DNA; Q9UBB5; TR-FRET, MBD2 binding to methylated oligonucleotide; inhibition, % at 4.4 µM; 370,000 tested, 0.31% active; AID 686964; in the data active = inhibition above about 13%
# Target sequence (Q9UBB5 whole entry, looked up): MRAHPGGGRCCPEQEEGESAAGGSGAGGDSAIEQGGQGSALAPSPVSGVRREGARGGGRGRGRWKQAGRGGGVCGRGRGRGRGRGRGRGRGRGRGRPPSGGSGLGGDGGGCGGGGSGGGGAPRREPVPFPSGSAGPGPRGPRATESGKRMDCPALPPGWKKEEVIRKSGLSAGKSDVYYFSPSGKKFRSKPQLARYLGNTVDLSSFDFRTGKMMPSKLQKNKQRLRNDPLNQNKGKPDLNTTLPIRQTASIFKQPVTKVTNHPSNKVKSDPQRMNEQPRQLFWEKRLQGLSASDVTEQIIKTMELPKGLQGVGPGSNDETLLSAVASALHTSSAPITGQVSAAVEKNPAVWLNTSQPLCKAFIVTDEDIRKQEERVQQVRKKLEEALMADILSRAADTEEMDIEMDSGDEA
# LEDGF integ inh = blocks HIV-1 LEDGF/p75-dependent DNA integration. 370,000 tested, 0.64% active. AID 743269. inhibition, % at 3.7 µM. TR-FRET IN-LEDGF/p75 DNA integration, Eu/Cy5;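 active = inhibition above the screen-wide mean plus 3 SD, cut at about 13% in these data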;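 note: signal is the Cy5 over europium emission ratio at 671 and 618 nm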
# rCAG RNA binder = r(CAG) repeat RNA binding | TO-PRO-1 dye displacement fluorescence | inhibition, % at 3 µM | 370,000 tested, 1.3% active;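 active = inhibition above the plate cutoff, the mean of all test compounds on that plate plus 3 SD, cut at about 35% in these data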;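 note: higher means more dye released from RNA so lower well fluorescence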
# UHRF1 binding = human UHRF1 methylated DNA binding inhibitors | inhibition, % at 4.4 µM | Q96T88 | 370,000 tested, 0.75% active | UHRF1 binding to methylated oligo, TR-FRET;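 note: UHRF1 SRA domain binding a hemimethylated CpG hairpin DNA probe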
# rCAG bind conf = r(CAG) RNA repeat binding, confirmation; shares compounds with rCAG RNA binder; TO-PRO-1 dye displacement fluorescence; inhibition, % at 3 µM; 4,300 tested, 70% active;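 active = inhibition above a per-plate cutoff, the mean inhibition of sample wells plus 3 SD, cut at about 35% in these data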;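 note: loss of TO-PRO-1 fluorescence as compound displaces dye from 1x1 AA loop RNA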
# DNA CAG counter = counter-screen for rCAG RNA binders: DNA CAG dye complex inhibitors; shares compounds with rCAG RNA binder; d(CAG) DNA oligo TO-PRO-1 dye displacement, fluorescence; inhibition, % at 3 µM; 4,300 tested, 94% active; AID 652068;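 active = inhibition above its plate's cutoff, the mean test-well inhibition plus 3 SD, cut at about 4.8% in these data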;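 note: hits displace the dye from DNA and so lower well fluorescence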
# dCAG dye DR = DNA CAG dye complex inhibition, dose response counter-screen. DNA CAG/GTC duplex TO-PRO-1 dye displacement fluorescence. AID 686960. 250 tested, 20% active. IC50, µM. shares compounds with rCAG RNA binder; in the data active = IC50 below about 10 µM
# CSN5 deneddyl = validation of inhibitors of human CSN-mediated cullin deneddylation; shares compounds with CSN inh; 540 tested, 62% active; AID 720654; Csn5 deneddylation of SCF-Nedd8OG, fluorescence polarization, 90 min; inhibition, % at 16.6 µM; in the data active = inhibition above about 50%
# MMP-2 counter = counter-screen for CSN deneddylation inhibitors: human MMP-2 inhibition; inhibition, % at 16.6 µM; shares compounds with CSN inh; AID 720655; 540 tested, 33% active; recombinant MMP-2, FRET substrate fluorescence, 60 min;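 active = corrected plate-normalized z-score of 5 or more, or -5 or less, or inhibition of 15% or more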
# Thrombin counter = blocks bovine thrombin in a CSN deneddylation counter-screen. shares compounds with CSN inh. bovine thrombin cleavage of Ub4-pepOG, fluorescence polarization. inhibition, % at 16.6 µM. 540 tested, 49% active;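 active = inhibition at or above a set limit, with a fluorescence interference ratio between 0.5 and a set maximum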
# UHRF1 ctr MBD2 = inhibits human UHRF1 binding to methylated oligonucleotide, MBD2 counter-screen; shares compounds with MBD2 DNA inh; TR-FRET; inhibition, % at 4.4 µM; 1,000 tested, 25% active; AID 720530;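 note: UHRF1 SRA domain binding a labeled hemimethylated CpG hairpin DNA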
# MBD2 DBD conf = MBD2-DBD methyl-DNA binding inhibition, TR-FRET confirmation | shares compounds with MBD2 DNA inh | TR-FRET MBD2-DBD binding to methylated oligonucleotide | inhibition, % at 4.4 µM | 1,000 tested, 26% active; in the data active = inhibition above about 14%
# IN multimer up = counter-screen for LEDGF/p75 integration inhibitors: HIV-1 integrase multimerization activators. shares compounds with LEDGF integ inh. TR-FRET HIV-1 integrase multimerization, biochemical. activation, % at 7.7 µM. 2,000 tested, 17% active. AID 1053131; in the data active = activation above about 8.9%
# TRFRET interf = counter-screen for LEDGF/p75 integration inhibitors: TR-FRET optical interference. 2,000 tested, under 10 active. AID 1053135. shares compounds with LEDGF integ inh. TR-FRET optical interference counterscreen, HIV-1 IN multimerization. inhibition, % at 7.7 µM;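 active = inhibition above the mean over all tested compounds plus 3 SD, which no compound reached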
# IN-LEDGF confirm = LEDGF/p75-dependent HIV-1 integration inhibition, confirmation; shares compounds with LEDGF integ inh; TR-FRET LEDGF/p75-dependent HIV-1 integration, biochemical; inhibition, % at 3.7 µM; 2,000 tested, 36% active; AID 1053136; in the data active = inhibition above about 14%
# A number is an active result; i = inactive; nt = not tested or not shown. Most compounds without a hit are left out; they make up all but 3.1% or so of the library. Cut-off read from the data, not from the text of the source, unless noted: active = inhibition above about 21%; inactive = the rest.
SMILES,CSN inh,ATG4B inhibitor,MBD2 DNA inh,LEDGF integ inh,rCAG RNA binder,UHRF1 binding,rCAG bind conf,DNA CAG counter,IN multimer up,TRFRET interf,IN-LEDGF confirm,others
COc1ccc(C2Nc3ccccc3C(=O)N2NS(=O)(=O)c2ccc(C)cc2)c(OC)c1 (stereo unspecified),i,i,i,i,i,i,nt,nt,nt,nt,nt,
CC(C)(C)CCN1C[C@@H]2C(CNC(=O)c3cc(Cl)cc(Cl)c3)[C@@H]2C1 (stereo partly specified),nt,nt,i,i,nt,i,nt,nt,nt,nt,nt,
CS(=O)(=O)OC12CCCN(C1)/C(=C/c1ccc(Cl)cc1)C2 (stereo unspecified),nt,nt,i,i,i,i,nt,nt,nt,nt,nt,
CSc1nc(NCCOCCO)c2sc3nc(-c4ccco4)c4c(c3c2n1)CCC4,i,i,i,26,52,29,38,18,i,i,15,dCAG dye DR=i
COc1cccc(C(c2c(C)[nH]n(-c3ccccc3)c2=O)c2c(C)[nH]n(-c3ccccc3)c2=O)c1OC,i,i,17,21,54,i,42,14,i,i,i,UHRF1 ctr MBD2=i;MBD2 DBD conf=i
COc1cccc(=O)c2c(C)n(CC(=O)c3ccccc3)c(C)c12,i,i,i,51,37,i,i,17,i,i,i,
Clc1cccc(CNC2CCC23CCCCC3)c1 (stereo unspecified),nt,nt,i,i,nt,i,nt,nt,nt,nt,nt,
CCOC(=O)C1=C(N)n2c(s/c(=C/c3ccco3)c2=O)=C(C(=O)OC)C1c1ccco1 (stereo unspecified),i,i,i,48,57,i,i,14,i,i,i,
O=C1CCCc2cc3c(ccc4ccccc43)cc21,i,i,i,i,i,i,nt,nt,nt,nt,nt,
CC(C)c1cc(C(C)C)c(S(=O)(=O)N2CCCC(C(=O)NCc3cccs3)C2)c(C(C)C)c1 (stereo unspecified),nt,nt,i,i,i,i,nt,nt,nt,nt,nt,
COC(=O)[C@]12C[C@H](CC(=O)NCc3cccs3)C(=O)N(Cc3ccco3)C1=C[C@H](C(C)(C)C)O[C@@H]2C,nt,nt,i,i,i,i,nt,nt,nt,nt,nt,
CN(C)c1ccc2cc(S(=O)(=O)O)cc(O)c2c1,35,i,45,84,59,83,i,10,52,i,31,CSN5 deneddyl=75;MMP-2 counter=i;Thrombin counter=i;UHRF1 ctr MBD2=29;MBD2 DBD conf=i
CCN=c1scc(-c2cccs2)n1/N=C/c1cc(OC)ccc1O,i,i,i,i,i,i,nt,nt,nt,nt,nt,
CC(C(=O)O)N1C(=O)/C(=C/C=C/c2ccco2)SC1=S (stereo unspecified),i,72,101,93,83,101,79,41,48,i,88,UHRF1 ctr MBD2=103;MBD2 DBD conf=110
CC(C)C1Nc2ccc(C(=O)O)cc2C2C=CCC21 (stereo unspecified),i,i,14,17,56,30,i,7.3,i,i,24,UHRF1 ctr MBD2=i;MBD2 DBD conf=i
CCC(C)N(C(=O)CN1C(=O)C2CCCCN2C(=O)c2ccccc21)C(C)CC (stereo unspecified),nt,nt,i,i,i,i,nt,nt,nt,nt,nt,
O=C(Nc1nc(-c2cc3ccccc3oc2=O)cs1)c1ccco1,i,i,i,i,i,i,nt,nt,nt,nt,nt,
COC(=O)c1sc2nc(-c3ccco3)ccc2c1N,i,i,16,52,50,55,i,12,i,i,i,UHRF1 ctr MBD2=i;MBD2 DBD conf=i
CC(C)OC(=O)c1sc2nc(-c3ccccc3)ccc2c1N,i,i,i,i,i,i,nt,nt,nt,nt,nt,
O=c1cc(-c2ccccc2)[nH]n1-c1ccccc1,i,i,i,37,59,i,i,i,i,i,i,
N#Cc1c(NC(=O)CSc2ncnc3sccc23)oc(-c2ccco2)c1-c1ccco1,51,i,i,27,44,i,55,24,14,i,58,dCAG dye DR=i;CSN5 deneddyl=64;MMP-2 counter=i;Thrombin counter=i
Oc1ccc(-c2csc(Nc3cccc4ccccc34)n2)cc1O,i,i,i,24,54,i,55,34,17,i,68,
O=C1NC2(CCCC2)Oc2ccccc21,i,i,i,i,i,i,nt,nt,nt,nt,nt,
O=C1CC(c2ccccc2)=NN1c1ccccc1,i,i,i,21,53,i,i,4.8,i,i,i,
Cc1ccc(S(=O)(=O)/N=C2\C=C(Nc3cccc(C(=O)O)c3)C(=O)c3ccccc32)cc1,i,i,i,52,47,i,i,4.7,i,i,64,
COc1ccc(C2C(C(=O)Nc3ccc(Cl)cc3)CCC(=O)N2c2ccc(OC)cc2)cc1 (stereo unspecified),nt,nt,i,i,i,i,nt,nt,nt,nt,nt,
O=C(COC(=O)c1c2c(nc3ccccc13)/C(=C\c1ccco1)CC2)NC1CCCC1,i,i,i,28,60,i,59,33,34,i,50,
O=C(NC1CCCCN(Cc2cccc(Cl)c2)C1=O)c1ccc(Cl)cc1Cl (stereo unspecified),nt,nt,i,i,i,i,nt,nt,nt,nt,nt,
